tested on: Staphylococcus aureus; assay: Antimicrobial activity against Staphylococcus aureus ATCC […] after 18-24 hrs by two-fold serial dilution method; format: functional
Summary of the method: (§1)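 Agar-medium twofold serial dilution against Gram-positive and Gram-negative strains; MIC taken as the lowest compound concentration giving complete inhibition of bacterial growth after incubation at 35 °C for 18-24 h.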

`COc1cc(Br)c(CO/N=C2\CN(c3nc4c(cc3F)c(=O)c(C(=O)O)cn4C3CC3)CC2CN)cc1OC.CS(=O)(=O)O` (racemic) was tested. Which MIC did it give?
The MIC was under 0.008 µg/mL.

tested on: Enterococcus faecium; assay: Antimicrobial activity against Enterococcus faecium 10-9 after 18-24 hrs by two-fold serial dilution method; format: functional; summary of the method: as §1

With `COc1cc(Br)c(CO/N=C2\CN(c3nc4c(cc3F)c(=O)c(C(=O)O)cn4C3CC3)CC2CN)cc1OC.CS(=O)(=O)O` (racemic) as the molecule, how does the MIC read?
The MIC was 64 µg/mL.

tested on: Pseudomonas aeruginosa; assay: Antimicrobial activity against extended spectrum beta-lactamases-producing Pseudomonas aeruginosa 10-20 after 18-24 hrs by two-fold serial dilution method; format: functional; summary of the method: as §1

Which MIC does the source give for `COc1cc(Br)c(CO/N=C2\CN(c3nc4c(cc3F)c(=O)c(C(=O)O)cn4C3CC3)CC2CN)cc1OC.CS(=O)(=O)O` (racemic) here?
Its MIC is over 128 µg/mL.

tested on: Klebsiella pneumoniae; assay: Antimicrobial activity against extended spectrum beta-lactamases-producing Klebsiella pneumoniae 10-3 after 18-24 hrs by two-fold serial dilution method; format: functional; summary of the method: as §1

With `COc1cc(Br)c(CO/N=C2\CN(c3nc4c(cc3F)c(=O)c(C(=O)O)cn4C3CC3)CC2CN)cc1OC.CS(=O)(=O)O` (racemic) as the molecule, how does the MIC read?
Its MIC is over 128 µg/mL.

tested on: Escherichia coli; assay: Antimicrobial activity against extended spectrum beta-lactamases-producing Escherichia coli 10-3 after 18-24 hrs by two-fold serial dilution method; format: functional; summary of the method: as §1

How did the MIC turn out when `COc1cc(Br)c(CO/N=C2\CN(c3nc4c(cc3F)c(=O)c(C(=O)O)cn4C3CC3)CC2CN)cc1OC.CS(=O)(=O)O` (racemic) was run?
The MIC was over 128 µg/mL.

tested on: Staphylococcus aureus; assay: Antimicrobial activity against extended spectrum beta-lactamases-producing methicillin-sensitive Staphylococcus aureus 10-14 after 18-24 hrs by two-fold serial dilution method; format: functional; summary of the method: as §1

With `COc1cc(Br)c(CO/N=C2\CN(c3nc4c(cc3F)c(=O)c(C(=O)O)cn4C3CC3)CC2CN)cc1OC.CS(=O)(=O)O` (racemic) as the molecule, how does the MIC read?
The MIC was 0.5 µg/mL.

tested on: Pseudomonas aeruginosa; assay: Antimicrobial activity against extended spectrum beta-lactamases-producing Pseudomonas aeruginosa 10-18 after 18-24 hrs by two-fold serial dilution method; format: functional; summary of the method: as §1

For `COc1cc(Br)c(CO/N=C2\CN(c3nc4c(cc3F)c(=O)c(C(=O)O)cn4C3CC3)CC2CN)cc1OC.CS(=O)(=O)O` (racemic), which MIC is on record?
The MIC was over 128 µg/mL.

tested on: Staphylococcus epidermidis; assay: Antimicrobial activity against extended spectrum beta-lactamases-producing methicillin-sensitive Staphylococcus epidermidis 10-11 after 18-24 hrs by two-fold serial dilution method; format: functional; summary of the method: as §1

For `COc1cc(Br)c(CO/N=C2\CN(c3nc4c(cc3F)c(=O)c(C(=O)O)cn4C3CC3)CC2CN)cc1OC.CS(=O)(=O)O` (racemic), which MIC is on record?
The MIC was 0.5 µg/mL.

tested on: Enterococcus faecalis; assay: Antimicrobial activity against Enterococcus faecalis 10-5 after 18-24 hrs by two-fold serial dilution method; format: functional; summary of the method: as §1

How did the MIC turn out when `COc1cc(Br)c(CO/N=C2\CN(c3nc4c(cc3F)c(=O)c(C(=O)O)cn4C3CC3)CC2CN)cc1OC.CS(=O)(=O)O` (racemic) was run?
Its MIC is 1 µg/mL.

tested on: Staphylococcus epidermidis; assay: Antimicrobial activity against extended spectrum beta-lactamases-producing methicillin-resistant Staphylococcus epidermidis 10-10 after 18-24 hrs by two-fold serial dilution method; format: functional
Summary of the method: (§2)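 Agar twofold serial dilution MIC against clinical isolates. MIC was taken as the lowest concentration giving complete inhibition of bacterial growth after incubation at 35 °C for 18-24 h.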

For `COc1cc(Br)c(CO/N=C2\CN(c3nc4c(cc3F)c(=O)c(C(=O)O)cn4C3CC3)CC2CN)cc1OC.CS(=O)(=O)O` (racemic), which MIC is on record?
Its MIC is 0.5 µg/mL.

tested on: Escherichia coli; assay: Antimicrobial activity against Escherichia coli ATCC 25922 after 18-24 hrs by two-fold serial dilution method; format: functional; summary of the method: as §1

Which MIC does the source give for `COc1cc(Br)c(CO/N=C2\CN(c3nc4c(cc3F)c(=O)c(C(=O)O)cn4C3CC3)CC2CN)cc1OC.CS(=O)(=O)O` (racemic) here?
The MIC was 0.5 µg/mL.

tested on: Pseudomonas aeruginosa; assay: Antimicrobial activity against extended spectrum beta-lactamases-producing Pseudomonas aeruginosa 10-9 after 18-24 hrs by two-fold serial dilution method; format: functional; summary of the method: as §1

How did the MIC turn out when `COc1cc(Br)c(CO/N=C2\CN(c3nc4c(cc3F)c(=O)c(C(=O)O)cn4C3CC3)CC2CN)cc1OC.CS(=O)(=O)O` (racemic) was run?
The MIC was over 128 µg/mL.

tested on: Staphylococcus aureus; assay: Antimicrobial activity against extended spectrum beta-lactamases-producing methicillin-resistant Staphylococcus aureus 10-11 after 18-24 hrs by two-fold serial dilution method; format: functional; summary of the method: as §2

`COc1cc(Br)c(CO/N=C2\CN(c3nc4c(cc3F)c(=O)c(C(=O)O)cn4C3CC3)CC2CN)cc1OC.CS(=O)(=O)O` (racemic) was tested. Which MIC did it give?
Its MIC is over 128 µg/mL.

tested on: Escherichia coli; assay: Antimicrobial activity against extended spectrum beta-lactamases-producing Escherichia coli 10-2 after 18-24 hrs by two-fold serial dilution method; format: functional; summary of the method: as §1

`COc1cc(Br)c(CO/N=C2\CN(c3nc4c(cc3F)c(=O)c(C(=O)O)cn4C3CC3)CC2CN)cc1OC.CS(=O)(=O)O` (racemic) was tested. Which MIC did it give?
Its MIC is over 128 µg/mL.

tested on: Escherichia coli; assay: Antimicrobial activity against Escherichia coli 10-2 after 18-24 hrs by two-fold serial dilution method; format: functional; summary of the method: as §1

With `COc1cc(Br)c(CO/N=C2\CN(c3nc4c(cc3F)c(=O)c(C(=O)O)cn4C3CC3)CC2CN)cc1OC.CS(=O)(=O)O` (racemic) as the molecule, how does the MIC read?
Its MIC is over 128 µg/mL.

tested on: Enterococcus faecium; assay: Antimicrobial activity against Enterococcus faecium 10-5 after 18-24 hrs by two-fold serial dilution method; format: functional; summary of the method: as §1

For `COc1cc(Br)c(CO/N=C2\CN(c3nc4c(cc3F)c(=O)c(C(=O)O)cn4C3CC3)CC2CN)cc1OC.CS(=O)(=O)O` (racemic), which MIC is on record?
Its MIC is 64 µg/mL.

tested on: Escherichia coli; assay: Antimicrobial activity against extended spectrum beta-lactamases-producing Escherichia coli 10-4 after 18-24 hrs by two-fold serial dilution method; format: functional; summary of the method: as §1

For `COc1cc(Br)c(CO/N=C2\CN(c3nc4c(cc3F)c(=O)c(C(=O)O)cn4C3CC3)CC2CN)cc1OC.CS(=O)(=O)O` (racemic), which MIC is on record?
The MIC was over 128 µg/mL.

tested on: Streptococcus pneumoniae; assay: Antimicrobial activity against extended spectrum beta-lactamases-producing Streptococcus pneumoniae 10-1 after 18-24 hrs by two-fold serial dilution method; format: functional; summary of the method: as §1

How did the MIC turn out when `COc1cc(Br)c(CO/N=C2\CN(c3nc4c(cc3F)c(=O)c(C(=O)O)cn4C3CC3)CC2CN)cc1OC.CS(=O)(=O)O` (racemic) was run?
The MIC was 1 µg/mL.

Source: ChEMBL document CHEMBL2062435, “Synthesis and in vitro antibacterial activity of gemifloxacin derivatives containing a substituted benzyloxime moiety” (2012)
